According to ChEMBL document CHEMBL3739301, “Design, synthesis and biological evaluation of tricyclic diterpene derivatives as novel neuroprotective agents against ischemic brain injury” (Eur J Med Chem, 2015):
Calls of active or inactive are those of the source. The calls are words filed in the database; no cut-off is given here.

Legend:
neuronal [1] = experiment: Neuroprotective activity against glutamate-induced neuronal cell death in Sprague-Dawley rat CGN cells assessed as increase in SOD level at 10 uM preincubated for 24 hrs followed by glutamate challenge measured after 24 hrs; type: functional, cell-based
[2] = Neuroprotective activity against nutrient deprivation-induced neuronal cell death in Sprague-Dawley rat CGN cells at 10 uM preincubated for 24 hrs followed by induction of nutrient deprivation measured after 24 hrs relative to control; type: functional
Procedure, shortened: (§1)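 Primary rat cerebellar granule neurons (8-day-old Sprague-Dawley pups, DIV 6-8) pretreated 24 h with compound (0.1% DMSO final), then deprived of B27 serum substitute for 24 h. MTT viability (0.5 mg/ml, 4 h) read at 570 nm against control = 100%; neuroprotection percentage derived from the basal deprived value; mean ± SD, n = 3.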

[3] = Cytotoxicity against Sprague-Dawley rat CGN cells at <10 uM after 72 hrs by MTT assay; type: cell-based
Procedure, shortened: (§2)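 Primary cerebellar granule neurons from 8-day SD rat pups; cytosine arabinoside […] added at 24 h, used at DIV 6–8. Cells exposed to a concentration series for 72 h, 0.1% DMSO final. Viability by MTT (0.5 mg/ml, 4 h, 37 °C); formazan dissolved in DMSO, OD 570 nm. n = 3, mean ± SD.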

[4] = Neuroprotective activity in Sprague-Dawley rat CGN cells assessed as upregulation of HO-1 expression after 24 hrs by Western blot analysis; type: functional, cell-based
Procedure, shortened: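 Primary granule neurons treated with a concentration series for 24 h, lysed in RIPA buffer, protein by BCA. Separated on 15% SDS-PAGE, transferred to PVDF, blocked in 5% BSA. Primary antibody overnight at 4 °C, secondary 30 min at room temperature; chemiluminescent detection. HO-1 quantified by densitometry normalized to β-actin. n = 3, mean ± SD.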

[5] = Neuroprotective activity against glutamate-induced neuronal cell death in Sprague-Dawley rat CGN cells at 10 uM preincubated for 24 hrs followed by glutamate challenge measured after 24 hrs relative to control; type: functional
[6] = Neuroprotective activity against glutamate-induced neuronal cell death in Sprague-Dawley rat CGN cells assessed as cell viability at 10 uM preincubated for 24 hrs followed by glutamate challenge measured after 24 hrs by MTT assay (reference value: 40.4%); type: functional; details: read-out: Activity
[7] = Neuroprotective activity against oxygen-glucose deprivation-induced neuronal cell death in Sprague-Dawley rat CGN cells assessed as cell viability at 10 uM preincubated for 24 hrs followed by induction of oxygen-glucose deprivation measured after 24 hrs by MTT assay (reference value: 48.7%); type: functional; details: read-out: Activity
neuronal [8] = experiment: Neuroprotective activity against glutamate-induced neuronal cell death in Sprague-Dawley rat CGN cells assessed as increase in cell viability preincubated for 24 hrs followed by glutamate challenge measured after 24 hrs by MTT assay; type: functional, cell-based
[9] = Neuroprotective activity against oxygen-glucose deprivation-induced neuronal cell death in Sprague-Dawley rat CGN cells at 10 uM preincubated for 24 hrs followed by induction of oxygen-glucose deprivation measured after 24 hrs relative to control; type: functional
[10] = Neuroprotective activity against oxygen-glucose deprivation-induced neuronal cell death in Sprague-Dawley rat CGN cells assessed as cell viability at 1 uM preincubated for 24 hrs followed by induction of oxygen-glucose deprivation measured after 24 hrs by MTT assay (reference value: 48.7%); type: functional; details: read-out: Activity
[11] = Cytotoxicity against Sprague-Dawley rat CGN cells at 50 to 100 uM after 72 hrs by MTT assay; type: cell-based; procedure, shortened: as §2
neuronal [12] = experiment: Neuroprotective activity against glutamate-induced neuronal cell death in Sprague-Dawley rat CGN cells assessed as increase in GSH level at 10 uM preincubated for 24 hrs followed by glutamate challenge measured after 24 hrs; type: functional, cell-based
Procedure, shortened: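 Granule neurons pretreated 24 h with […] compound, then […] for 24 h. Lysed in buffer containing protease inhibitor cocktail; protein determined by BCA. SOD activity and GSH level measured with commercial kits. n = 3, mean ± SD.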

[13] = Neuroprotective activity against nutrient deprivation-induced neuronal cell death in Sprague-Dawley rat CGN cells at […] preincubated for 24 hrs followed by induction of nutrient deprivation measured after 24 hrs relative to control; type: functional; procedure, shortened: as §1
[14] = Neuroprotective activity against nutrient deprivation-induced neuronal cell death in Sprague-Dawley rat CGN cells assessed as cell viability at […] preincubated for 24 hrs followed by induction of nutrient deprivation measured after 24 hrs by MTT assay (reference value: 44.1%); type: functional; details: read-out: Activity
Procedure, shortened: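 Cerebellar granule neurons pretreated 24 h with 1 or […] compound (0.1% DMSO), then kept without B27 supplement for 24 h. Viability by MTT (0.5 mg/ml, 4 h, OD 570 nm) against non-deprived control (100%); neuroprotection % from basal value. n = 3, mean ± SD.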

[15] = Neuroprotective activity against glutamate-induced neuronal cell death in Sprague-Dawley rat CGN cells assessed as cell viability at 50 uM preincubated for 24 hrs followed by glutamate challenge measured after 24 hrs by MTT assay (reference value: 40.4%); type: functional; details: read-out: Activity
[16] = Neuroprotective activity against glutamate-induced neuronal cell death in Sprague-Dawley rat CGN cells at 50 uM preincubated for 24 hrs followed by glutamate challenge measured after 24 hrs relative to control; type: functional
[17] = Neuroprotective activity against oxygen-glucose deprivation-induced neuronal cell death in Sprague-Dawley rat CGN cells assessed as cell viability at 50 uM preincubated for 24 hrs followed by induction of oxygen-glucose deprivation measured after 24 hrs by MTT assay (reference value: 48.7%); type: functional; details: read-out: Activity
Rattus norvegicus [18] = experiment: Anti-ischemic activity in Sprague-Dawley rat transient middle cerebral artery occlusion model assessed as reduction in neurological deficit at 3 mg/kg, iv administered for 2 to 6 hrs post middle cerebral artery occlusion measured at 24 hrs; type: functional, organism-based
Procedure, shortened: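 Male SD rats (260–280 g); intraluminal nylon suture (~0.26 mm, round tip) occluded MCA for 2 h, then withdrawn for reperfusion, body temperature held at 37 °C. Given iv at 2, 4 and 6 h after ischemia onset; 10 mg/kg in DMSO or 3 mg/kg in saline; DMSO or saline vehicle controls. Neurological score at 24 h after MCAO; n = 8–12, mean ± SD.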

Rattus norvegicus [19] = experiment: Antioxidant activity in Sprague-Dawley rat transient middle cerebral artery occlusion model assessed as […] in GSH level in ipsilateral cortex at 3 mg/kg, iv measured at 24 hrs post middle cerebral artery occlusion; type: functional, organism-based
Procedure, shortened: (§3)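 Rat tMCAO: 2 h suture occlusion, then reperfusion. Dosing iv at 2, 4 and 6 h after onset, 10 mg/kg (DMSO) or 3 mg/kg (saline). At 24 h the ipsilateral cortex was lysed in RIPA buffer and protein quantified by BCA. GSH concentration and SOD activity were then measured with commercial kits.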

[20] = Neuroprotective activity against oxygen-glucose deprivation-induced neuronal cell death in Sprague-Dawley rat CGN cells at 50 uM preincubated for 24 hrs followed by induction of oxygen-glucose deprivation measured after 24 hrs relative to control; type: functional
Rattus norvegicus [21] = experiment: Antioxidant activity in Sprague-Dawley rat transient middle cerebral artery occlusion model assessed as […] in SOD level in ipsilateral cortex at 3 mg/kg, iv measured at 24 hrs post middle cerebral artery occlusion; type: functional, organism-based; procedure, shortened: as §3
Rattus norvegicus [22] = experiment: Anti-ischemic activity in Sprague-Dawley rat transient middle cerebral artery occlusion model assessed as reduction in infarct volume at 3 mg/kg, iv administered for 2 to 6 hrs post middle cerebral artery occlusion measured at 24 hrs by TTC staining-based morphometric analysis; type: organism-based; details: in vivo
Procedure, shortened: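 Male Sprague-Dawley rats (260-280 g), middle cerebral artery occluded 2 h by intraluminal nylon monofilament, then reperfused; body temperature held at 37 C. Drug given iv at 2, 4 and 6 h after ischemia onset (test agent in DMSO, edaravone in saline; vehicle controls). Neurological scoring at 24 h; 2 mm coronal slices stained with 2% TTC 20 min at 37 C, formalin-fixed; infarct volume by morphometry; n = 8-12.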

Which Activity (neuronal [1]) does the source give for `COc1cc2c(cc1C(C)=O)CC[C@H]1C(C)(C)[C@@H](O)CC[C@]21C` here?
The Activity was “Active”.

What about the Activity [2] of the same molecule?
The Activity was 19.5%.

And the Activity [3]?
Its Activity is “Non-toxic”.

And the Activity [4]?
The Activity was “Dose-dependent effect”.

What about the Activity [5] of the same molecule?
The Activity was 75.2%.

And the viability at 10 µM [6]?
The viability at 10 µM was 85.2%.

What about the viability at 10 µM [7] of the same molecule?
Its viability at 10 µM is 74.5%.

What about the Activity (neuronal [8]) of the same molecule?
Its Activity is “Dose-dependent effect”.

And the Activity [9]?
Its Activity is 50.3%.

What about the viability at 1 µM [10] of the same molecule?
Its viability at 1 µM is 51.1%.

And the Activity [11]?
Its Activity is “Toxic”.

And the Activity (neuronal [12])?
The Activity was “Active”.

What does the source list for `COC(=O)c1cc2c(cc1OC)[C@@]1(C)CC[C@H](O)C(C)(C)[C@@H]1CC2`?
Activity [2]: 13.6%; Activity [3]: Non-toxic; Activity [5]: 53.7%; viability at 10 µM [6]: 72.4%; viability at 10 µM [7]: 68.4%; Activity (neuronal [8]): Dose-dependent effect; Activity [9]: 38.4%; viability at 1 µM [10]: 43.9%

With `COc1cc2c(cc1C(=O)N1CCCCC1)CC[C@H]1C(C)(C)[C@@H](O)CC[C@]21C` as the molecule, how does the Activity [5] read?
The Activity was 64.9%.

And the viability at 10 µM [6]?
Its viability at 10 µM is 79.1%.

With `CCNC(=O)c1cc2c(cc1OC)[C@@]1(C)CC[C@H](O)C(C)(C)[C@@H]1CC2` as the molecule, how does the Activity [5] read?
Its Activity is 63.4%.

What about the viability at 10 µM [6] of the same molecule?
Its viability at 10 µM is 78.2%.

For `COc1cc2c(cc1CO)CC[C@H]1C(C)(C)[C@@H](O)CC[C@]21C`, which Activity [5] is on record?
The Activity was 40.3%.

What about the viability at 10 µM [6] of the same molecule?
Its viability at 10 µM is 64.4%.

For `CCOC(=O)c1cc2c(cc1OC)[C@@]1(C)CC[C@H](O)C(C)(C)[C@@H]1CC2`, which Activity [5] is on record?
The Activity was 54.9%.

What about the viability at 10 µM [6] of the same molecule?
The viability at 10 µM was 73.1%.

Which Activity [5] does the source give for `CC(=O)c1cc2c(cc1O)[C@@]1(C)CC[C@H](O)C(C)(C)[C@@H]1CC2` here?
The Activity was 61.6%.

And the viability at 10 µM [6]?
Its viability at 10 µM is 77.1%.

Which Activity [5] does the source give for `COc1cc2c(cc1C(=O)N(C)C)CC[C@H]1C(C)(C)[C@@H](O)CC[C@]21C` here?
The Activity was 50.8%.

And the viability at 10 µM [6]?
Its viability at 10 µM is 70.7%.

Which Activity [13] does the source give for `CC(=O)N[C@@H](CS)C(=O)O` [ACETYLCYSTEINE] here?
Its Activity is 17.2%.

And the viability [14]?
Its viability is 53.7%.

Which viability at 50 µM [15] does the source give for `CC1=NN(c2ccccc2)C(=O)C1` [EDARAVONE] here?
The viability at 50 µM was 86.7%.

And the Activity [16]?
The Activity was 77.7%.

What about the viability at 50 µM [17] of the same molecule?
The viability at 50 µM was 85.8%.

What about the Activity (Rattus norvegicus [18]) of the same molecule?
The Activity was “Active”.

And the Activity (Rattus norvegicus [19])?
Its Activity is “Active”.

And the Activity [20]?
The Activity was 72.3%.

What about the Activity (Rattus norvegicus [21]) of the same molecule?
The Activity was “Active”.

And the Activity (Rattus norvegicus [22])?
Its Activity is “Active”.

For `CCCCCCCC(=O)c1cc2c(cc1OC)[C@@]1(C)CC[C@H](O)C(C)(C)[C@@H]1CC2`, which viability at 10 µM [6] is on record?
Its viability at 10 µM is 40.5%.
